Calls of active or inactive are those of the source. No cut-off for these calls is given here.
Tests used:
[1] = molecular target: Interferon-induced, double-stranded RNA-activated protein kinase (Homo sapiens, UniProt P19525); test: Inhibition of PKR in human HeLa cells lysate pre incubated for 15 mins followed by ATP acyl phosphate probe addition and measured after 10 mins by LC-MS/MS analysis; type: subcellular
[2] = molecular target: EKC/KEOPS complex subunit TP53RK (Homo sapiens, UniProt Q96S44); test: Inhibition of PRPK in human HeLa cells lysate pre incubated for 15 mins followed by ATP acyl phosphate probe addition and measured after 10 mins by LC-MS/MS analysis; type: subcellular
[3] = molecular target: Serine/threonine-protein kinase TAO3 (Homo sapiens, UniProt Q9H2K8); test: Inhibition of TAO3 in human HeLa cells lysate pre incubated for 15 mins followed by ATP acyl phosphate probe addition and measured after 10 mins by LC-MS/MS analysis; type: subcellular
[4] = molecular target: Serine-protein kinase ATM (Homo sapiens, UniProt Q13315); test: Inhibition of ATM in human HeLa cells lysate pre incubated for 15 mins followed by ADP acyl phosphate probe addition and measured after 10 mins by LC-MS/MS analysis; type: subcellular
Procedure, shortened: (§1)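 KiNativ-type profiling in HeLa lysate (5 mg/mL total protein). Lysate preincubated 15 min with inhibitor at 50, 10, 2, 0.8 or 0 μM, then ATP or ADP acylphosphate probe added (5 μM final) for 10 min. Reaction stopped with urea and analysed by targeted MS, using up to four fragment ions per kinase peptide-probe conjugate. % inhibition calculated against untreated lysate. Duplicate reactions.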

[5] = molecular target: Calcium/calmodulin-dependent protein kinase kinase 1 (Homo sapiens, UniProt Q8N5S9); test: Inhibition of CAMKK1 in human HeLa cells lysate pre incubated for 15 mins followed by ADP acyl phosphate probe addition and measured after 10 mins by LC-MS/MS analysis; type: subcellular
Procedure, shortened: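 KiNativ profiling in HeLa lysate (5 mg/mL total protein). Lysate incubated 15 min with inhibitor at 50, 10, 2, 0.8 or 0 μM. ATP or ADP acylphosphate probe then added (5 μM final) and reacted 10 min. Reaction stopped with urea and analysed by targeted MS, using up to four fragment ions per kinase peptide-probe conjugate. % inhibition taken against untreated lysate. Run in duplicate.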

[6] = molecular target: Mitogen-activated protein kinase 3 (Homo sapiens, UniProt P27361); test: Inhibition of ERK1 in human HeLa cells lysate pre incubated for 15 mins followed by ADP acyl phosphate probe addition and measured after 10 mins by LC-MS/MS analysis; type: subcellular
[7] = molecular target: Dual specificity mitogen-activated protein kinase kinase 5 (Homo sapiens, UniProt Q13163); test: Inhibition of MAP2K5 in human HeLa cells lysate pre incubated for 15 mins followed by ADP acyl phosphate probe addition and measured after 10 mins by LC-MS/MS analysis; type: subcellular
[8] = molecular target: Serine/threonine-protein kinase Nek7 (Homo sapiens, UniProt Q8TDX7); test: Inhibition of NEK7 in human HeLa cells lysate pre incubated for 15 mins followed by ADP acyl phosphate probe addition and measured after 10 mins by LC-MS/MS analysis; type: subcellular
[9] = molecular target: T1, Cyclin-dependent kinase 16 (Homo sapiens, UniProt Q00536); test: Inhibition of PCTAIRE1 in human HeLa cells lysate at 50 uM pre incubated for 15 mins followed by ADP acyl phosphate probe addition and measured after 10 mins by LC-MS/MS analysis relative to control; type: subcellular; settings: time 25.0 min
[10] = molecular target: T2, DNA-dependent protein kinase catalytic subunit (Homo sapiens, UniProt P78527); test: Inhibition of PRKDC in human HeLa cells lysate at 50 uM pre incubated for 15 mins followed by ADP acyl phosphate probe addition and measured after 10 mins by LC-MS/MS analysis relative to control; type: subcellular; settings: time 25.0 min
[11] = molecular target: T1, Cyclin-dependent kinase 16; test: Inhibition of PCTAIRE1 in human HeLa cells lysate at 10 uM pre incubated for 15 mins followed by ADP acyl phosphate probe addition and measured after 10 mins by LC-MS/MS analysis relative to control; type: subcellular; settings: time 25.0 min
RPS6KA1/RPS6KA2/RPS6KA3 = RPS6KA1/RPS6KA2/RPS6KA3 (Homo sapiens, UniProt P51812+Q15349+Q15418); test: Inhibition of RSK1/2/3 in human HeLa cells lysate at 2 uM pre incubated for 15 mins followed by ADP acyl phosphate probe addition and measured after 10 mins by LC-MS/MS analysis relative to control; type: subcellular; settings: time 25.0 min
eIF-2-alpha kinase GCN2 = eIF-2-alpha kinase GCN2 (Homo sapiens, UniProt Q9P2K8); test: Inhibition of GCN2 in human HeLa cells lysate at 50 uM pre incubated for 15 mins followed by ATP acyl phosphate probe addition and measured after 10 mins by LC-MS/MS analysis relative to control; type: subcellular; settings: time 25.0 min
[12] = molecular target: T2, DNA-dependent protein kinase catalytic subunit; test: Inhibition of PRKDC in human HeLa cells lysate at 50 uM pre incubated for 15 mins followed by ATP acyl phosphate probe addition and measured after 10 mins by LC-MS/MS analysis relative to control; type: subcellular; settings: time 25.0 min
[13] = molecular target: Ephrin type-B receptor 4 (Homo sapiens) (UniProt P54760); test: Inhibition of EphB4 in human HeLa cells lysate at 10 uM pre incubated for 15 mins followed by ATP acyl phosphate probe addition and measured after 10 mins by LC-MS/MS analysis relative to control; type: subcellular; settings: time 25.0 min
[14] = molecular target: Calcium/calmodulin-dependent protein kinase type II subunit delta (Homo sapiens, UniProt Q13557); test: Inhibition of CAMK2d in human HeLa cells lysate at 2 uM pre incubated for 15 mins followed by ATP acyl phosphate probe addition and measured after 10 mins by LC-MS/MS analysis relative to control; type: subcellular; settings: time 25.0 min; procedure, shortened: as §1
[15] = Toxicity in C57Bl/6 mouse assessed as effect on injection site at 50 mg/kg, ip for 14 days; type: organism-based; settings: in vivo, 336 h, time 14 day
[16] = Toxicity in C57Bl/6 mouse assessed as effect on amylase level at 50 mg/kg, ip for 14 days (reference value: 1027 U/L); type: organism-based; settings: in vivo, 336 h, time 14 day
[17] = Toxicity in C57Bl/6 mouse assessed as effect on globulin level at 50 mg/kg, ip for 14 days (reference value: 2.3 g/dl); type: organism-based; settings: in vivo, 336 h, time 14 day
Lewis lung carcinoma [18] = test: Antitumor activity against mouse LL2 cells allografted in C57Bl/6 mouse assessed as reduction tumor growth at 50 mg/kg, ip administered on day 10 post implantation measured after 17 days; type: functional, organism-based; settings: time 7.0 day
Procedure, shortened: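 LL/2 cells (1×10^6, in DMEM) were injected s.c. into the right flank of 6-week-old C57Bl/6 mice on day 0. Dosing was 50 mg/kg i.p. twice daily, starting on day 1, 7 or 10 and continuing to day 17; controls received carrier. 6 mice per treated group. Tumors were measured every 2–3 days.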

Lewis lung carcinoma [19] = test: Antitumor activity against mouse LL2 cells allografted in C57Bl/6 mouse assessed as decrease in BrdU incorporation in cell nuclei in tumor at 50 mg/kg, ip by fluorescence microscopic analysis; type: functional, organism-based
Procedure, shortened: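 HeLa or LL/2 tumor sections from treated and control xenograft mice were stained with anti-BrdU antibody and DAPI and imaged by fluorescence microscopy. n = 6 mice, 9 slices.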

Mus musculus = test: Antiangiogenic activity in C57Bl/6 mouse implanted with matrigel assessed as reduction in bFGF-induced angiogenesis at 50 mg/kg, ip for 6 days by Masson's trichrome staining based assay; type: functional, organism-based; settings: time 6.0 day
Procedure, shortened: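 Mice were implanted with Matrigel containing 400 ng/mL bFGF. From the next day they received drug or vehicle for 6 days. Plugs were then harvested, sectioned and stained with Masson's trichrome; hemoglobin content of the plugs was also measured. n = 6 mice, 9 slices.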

T2 sequence (P78527 whole entry): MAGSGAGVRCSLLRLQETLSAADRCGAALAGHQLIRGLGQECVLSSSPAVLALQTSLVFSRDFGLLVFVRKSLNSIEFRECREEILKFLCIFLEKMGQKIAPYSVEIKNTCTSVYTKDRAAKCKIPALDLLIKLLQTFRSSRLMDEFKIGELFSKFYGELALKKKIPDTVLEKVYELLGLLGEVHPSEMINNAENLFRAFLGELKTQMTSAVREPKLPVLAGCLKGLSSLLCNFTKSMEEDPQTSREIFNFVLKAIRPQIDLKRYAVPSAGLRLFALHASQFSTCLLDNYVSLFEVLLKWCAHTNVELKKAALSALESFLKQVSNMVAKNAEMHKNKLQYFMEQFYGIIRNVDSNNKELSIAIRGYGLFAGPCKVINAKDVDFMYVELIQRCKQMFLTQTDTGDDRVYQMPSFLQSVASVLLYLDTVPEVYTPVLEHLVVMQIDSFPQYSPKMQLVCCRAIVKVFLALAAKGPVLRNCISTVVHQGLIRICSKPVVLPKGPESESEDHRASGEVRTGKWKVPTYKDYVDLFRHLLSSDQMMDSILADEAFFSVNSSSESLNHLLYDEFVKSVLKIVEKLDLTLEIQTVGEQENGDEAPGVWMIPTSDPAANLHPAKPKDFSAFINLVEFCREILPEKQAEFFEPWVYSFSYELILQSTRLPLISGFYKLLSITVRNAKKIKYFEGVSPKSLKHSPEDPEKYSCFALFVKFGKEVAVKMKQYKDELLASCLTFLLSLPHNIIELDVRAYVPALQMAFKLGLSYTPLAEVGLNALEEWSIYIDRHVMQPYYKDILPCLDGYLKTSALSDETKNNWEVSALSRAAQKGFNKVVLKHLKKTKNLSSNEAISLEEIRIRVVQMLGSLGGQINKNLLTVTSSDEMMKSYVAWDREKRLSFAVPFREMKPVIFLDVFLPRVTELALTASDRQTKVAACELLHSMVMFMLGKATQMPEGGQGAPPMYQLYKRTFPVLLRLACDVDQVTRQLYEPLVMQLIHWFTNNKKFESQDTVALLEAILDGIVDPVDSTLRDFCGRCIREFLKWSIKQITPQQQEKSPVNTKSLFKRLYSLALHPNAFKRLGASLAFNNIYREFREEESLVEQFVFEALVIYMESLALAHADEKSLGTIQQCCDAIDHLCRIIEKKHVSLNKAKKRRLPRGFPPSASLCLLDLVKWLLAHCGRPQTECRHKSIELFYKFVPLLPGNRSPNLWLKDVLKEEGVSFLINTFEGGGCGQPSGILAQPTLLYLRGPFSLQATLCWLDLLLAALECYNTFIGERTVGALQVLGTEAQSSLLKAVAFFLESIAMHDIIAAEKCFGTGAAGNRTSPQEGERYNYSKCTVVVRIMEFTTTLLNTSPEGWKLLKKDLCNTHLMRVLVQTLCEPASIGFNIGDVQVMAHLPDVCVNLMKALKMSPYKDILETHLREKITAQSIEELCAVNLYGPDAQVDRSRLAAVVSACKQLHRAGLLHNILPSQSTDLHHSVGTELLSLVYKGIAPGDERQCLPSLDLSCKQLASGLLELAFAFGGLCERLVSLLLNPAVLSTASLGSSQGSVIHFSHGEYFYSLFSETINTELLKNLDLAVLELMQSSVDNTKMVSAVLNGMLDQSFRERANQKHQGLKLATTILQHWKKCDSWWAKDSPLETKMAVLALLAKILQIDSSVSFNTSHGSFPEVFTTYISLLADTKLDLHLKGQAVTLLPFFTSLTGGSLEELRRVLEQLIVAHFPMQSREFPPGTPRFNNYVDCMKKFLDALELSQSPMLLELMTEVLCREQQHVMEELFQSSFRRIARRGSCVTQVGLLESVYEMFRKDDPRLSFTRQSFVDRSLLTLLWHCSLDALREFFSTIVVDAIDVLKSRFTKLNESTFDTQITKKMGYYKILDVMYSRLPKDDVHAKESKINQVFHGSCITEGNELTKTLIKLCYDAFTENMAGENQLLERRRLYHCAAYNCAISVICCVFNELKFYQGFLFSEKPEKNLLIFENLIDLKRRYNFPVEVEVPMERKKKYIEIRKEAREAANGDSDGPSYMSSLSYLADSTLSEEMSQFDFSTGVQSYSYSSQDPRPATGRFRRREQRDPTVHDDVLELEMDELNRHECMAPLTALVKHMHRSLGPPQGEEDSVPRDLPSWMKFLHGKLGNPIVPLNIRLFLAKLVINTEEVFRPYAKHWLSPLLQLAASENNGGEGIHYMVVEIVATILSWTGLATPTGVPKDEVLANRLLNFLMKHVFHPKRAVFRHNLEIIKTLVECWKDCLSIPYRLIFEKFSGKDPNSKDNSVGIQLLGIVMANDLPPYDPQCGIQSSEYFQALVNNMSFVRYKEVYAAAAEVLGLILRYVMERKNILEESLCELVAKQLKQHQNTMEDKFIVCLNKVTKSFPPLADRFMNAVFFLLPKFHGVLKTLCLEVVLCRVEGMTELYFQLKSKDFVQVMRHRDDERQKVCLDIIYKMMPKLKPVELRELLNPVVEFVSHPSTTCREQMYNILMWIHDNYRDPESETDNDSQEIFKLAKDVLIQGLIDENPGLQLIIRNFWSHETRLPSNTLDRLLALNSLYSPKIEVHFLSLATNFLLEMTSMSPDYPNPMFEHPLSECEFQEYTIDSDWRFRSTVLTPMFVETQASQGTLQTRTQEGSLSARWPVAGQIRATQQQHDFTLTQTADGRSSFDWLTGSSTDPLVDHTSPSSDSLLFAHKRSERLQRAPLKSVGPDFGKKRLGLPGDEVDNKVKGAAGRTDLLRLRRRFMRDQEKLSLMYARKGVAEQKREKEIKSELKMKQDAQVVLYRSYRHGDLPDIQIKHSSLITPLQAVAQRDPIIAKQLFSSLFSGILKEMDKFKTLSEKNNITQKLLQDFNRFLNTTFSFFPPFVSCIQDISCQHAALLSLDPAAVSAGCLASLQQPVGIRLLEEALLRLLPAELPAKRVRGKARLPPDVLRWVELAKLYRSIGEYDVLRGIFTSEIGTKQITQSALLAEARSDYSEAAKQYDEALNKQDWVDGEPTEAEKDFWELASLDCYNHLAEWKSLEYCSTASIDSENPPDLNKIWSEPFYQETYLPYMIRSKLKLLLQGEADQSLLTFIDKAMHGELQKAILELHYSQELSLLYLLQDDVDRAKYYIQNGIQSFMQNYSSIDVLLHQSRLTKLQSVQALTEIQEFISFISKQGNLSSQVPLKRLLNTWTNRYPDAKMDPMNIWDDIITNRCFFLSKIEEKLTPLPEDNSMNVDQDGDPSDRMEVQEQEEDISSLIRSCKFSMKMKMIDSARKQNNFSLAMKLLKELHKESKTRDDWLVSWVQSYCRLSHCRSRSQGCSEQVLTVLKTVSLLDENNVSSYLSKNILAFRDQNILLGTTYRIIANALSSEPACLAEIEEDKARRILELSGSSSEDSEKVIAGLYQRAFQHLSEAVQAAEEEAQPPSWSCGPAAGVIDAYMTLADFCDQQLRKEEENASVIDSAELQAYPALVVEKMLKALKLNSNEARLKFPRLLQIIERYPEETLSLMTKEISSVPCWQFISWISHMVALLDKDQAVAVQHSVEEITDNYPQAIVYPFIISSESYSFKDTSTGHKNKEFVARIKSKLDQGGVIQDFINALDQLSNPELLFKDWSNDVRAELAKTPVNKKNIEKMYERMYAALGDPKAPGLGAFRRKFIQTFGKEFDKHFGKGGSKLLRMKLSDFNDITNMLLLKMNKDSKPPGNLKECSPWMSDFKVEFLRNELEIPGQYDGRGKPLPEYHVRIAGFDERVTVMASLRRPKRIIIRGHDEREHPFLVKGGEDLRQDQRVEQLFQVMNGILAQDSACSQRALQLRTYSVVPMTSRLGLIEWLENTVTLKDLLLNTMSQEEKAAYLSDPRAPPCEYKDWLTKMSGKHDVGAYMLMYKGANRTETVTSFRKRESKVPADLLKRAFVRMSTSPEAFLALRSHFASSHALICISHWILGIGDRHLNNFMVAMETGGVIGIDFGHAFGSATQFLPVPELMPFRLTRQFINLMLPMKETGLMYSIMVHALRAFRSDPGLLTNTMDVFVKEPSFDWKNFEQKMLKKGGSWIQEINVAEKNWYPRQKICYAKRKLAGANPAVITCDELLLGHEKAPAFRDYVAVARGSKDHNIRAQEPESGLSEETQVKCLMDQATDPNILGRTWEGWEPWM
T1 sequence (Q00536 whole entry): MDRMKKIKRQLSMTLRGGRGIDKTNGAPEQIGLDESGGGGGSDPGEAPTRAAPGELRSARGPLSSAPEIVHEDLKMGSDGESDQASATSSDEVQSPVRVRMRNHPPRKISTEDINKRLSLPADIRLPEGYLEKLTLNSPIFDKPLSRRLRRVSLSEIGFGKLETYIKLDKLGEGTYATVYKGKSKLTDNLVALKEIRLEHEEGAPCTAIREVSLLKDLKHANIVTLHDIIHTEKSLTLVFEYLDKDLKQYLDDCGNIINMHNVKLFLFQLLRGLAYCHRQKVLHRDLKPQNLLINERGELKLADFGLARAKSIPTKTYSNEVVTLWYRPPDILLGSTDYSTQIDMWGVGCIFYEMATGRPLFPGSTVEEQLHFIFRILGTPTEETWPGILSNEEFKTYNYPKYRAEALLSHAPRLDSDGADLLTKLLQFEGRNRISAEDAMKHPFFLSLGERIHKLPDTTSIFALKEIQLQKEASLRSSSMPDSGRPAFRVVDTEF
Sequence of Mitogen-activated protein kinase 3 (P27361 whole entry): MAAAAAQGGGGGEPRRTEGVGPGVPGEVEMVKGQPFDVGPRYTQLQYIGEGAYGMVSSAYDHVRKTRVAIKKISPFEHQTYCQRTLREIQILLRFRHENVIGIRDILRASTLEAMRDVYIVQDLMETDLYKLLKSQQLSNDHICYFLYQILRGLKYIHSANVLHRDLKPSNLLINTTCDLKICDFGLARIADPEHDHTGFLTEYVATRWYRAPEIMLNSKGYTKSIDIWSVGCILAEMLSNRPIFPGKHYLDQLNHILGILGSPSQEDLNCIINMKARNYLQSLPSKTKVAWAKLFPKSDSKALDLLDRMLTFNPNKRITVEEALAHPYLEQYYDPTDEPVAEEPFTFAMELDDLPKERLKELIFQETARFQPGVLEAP

Question: With `CCOc1cc(N2CCC(O)CC2)ccc1Nc1ncc2c(n1)N(C)c1ccccc1C(=O)N2C` as the compound, how does the IC50 [1] read?
Answer: The IC50 was over 50 µM.

Question: What about the IC50 [2] of the same compound?
Answer: Its IC50 is over 50 µM.

Question: What about the IC50 [3] of the same compound?
Answer: The IC50 was over 50 µM.

Question: What about the IC50 [4] of the same compound?
Answer: Its IC50 is over 50 µM.

Question: What about the IC50 [5] of the same compound?
Answer: The IC50 was over 50 µM.

Question: What about the IC50 [6] of the same compound?
Answer: Its IC50 is over 50 µM.

Question: And the IC50 [7]?
Answer: The IC50 was over 50 µM.

Question: What about the IC50 [8] of the same compound?
Answer: Its IC50 is over 50 µM.

Question: What about the inhibition [9] of the same compound?
Answer: The inhibition was 11.3%.

Question: What about the inhibition [10] of the same compound?
Answer: The inhibition was 2.9%.

Question: And the inhibition [11]?
Answer: The inhibition was 20.8%.

Question: What about the inhibition (RPS6KA1/RPS6KA2/RPS6KA3) of the same compound?
Answer: Its inhibition is 9.4%.

Question: And the inhibition (eIF-2-alpha kinase GCN2)?
Answer: Its inhibition is 7%.

Question: What about the inhibition [12] of the same compound?
Answer: Its inhibition is -3.7%.

Question: What about the inhibition [13] of the same compound?
Answer: Its inhibition is -7.1%.

Question: And the inhibition [14]?
Answer: The inhibition was -1.1%.

Question: And the Activity [15]?
Answer: Its Activity is “Non-Toxic”.

Question: And the Activity [16]?
Answer: Its Activity is 664 U/L.

Question: And the Activity [17]?
Answer: The Activity was 2.5 g/dL.

Question: What about the Activity (Lewis lung carcinoma [18]) of the same compound?
Answer: Its Activity is “Active”.

Question: What about the Activity (Lewis lung carcinoma [19]) of the same compound?
Answer: The Activity was “Active”.

Question: And the Activity (Mus musculus)?
Answer: Its Activity is “Active”.
